Broadly, the pIC50 is −log10 of the IC50, conventionally taken in molar units. High values mean a small IC50, low ones a large IC50.

We go through 15 compounds from ChEMBL document CHEMBL1131187, “Synthesis, activity, and molecular modeling of new 2, 4-dioxo-5-(naphthylmethylene)-3-thiazolidineacetic acids and 2-thioxo analogues as potent aldose reductase inhibitors” (J Med Chem, 1998).

pIC50: −log10 of the molar value.

This experiment deals with Aldo-keto reductase family 1 member B1 (Bos taurus, UniProt P16116). Put plainly: Evaluated in vitro for the inhibition of Aldose reductase. Type of experiment: functional. The method, boiled down: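 Partially purified enzyme from beef lenses homogenized in 96 mM phosphate buffer pH 6.2 at 4 °C; supernatant after 1 h centrifugation at 4 °C. Assay at 37 °C in 96 mM phosphate pH 6.2 with NADPH (0.18 mM) and DL-glyceraldehyde (1 mM). Reaction started with NADPH; A340 decrease followed. Blanks included. Four concentrations, five measures each; IC50 by linear regression of % inhibition vs log concentration.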
`COc1c(/C=C2\SC(=O)N(CC(=O)O)C2=O)ccc2ccccc12`: the negative-log IC50 (pIC50) is 6.82.

In turn, `O=C(O)CN1C(=O)S/C(=C\c2cc3ccccc3cc2Cl)C1=O` had a pIC50 of 7.32. This pIC50 is 0.50 log units higher than that of the compound before.

With `COc1c(/C=C2\SC(=S)N(CC(=O)O)C2=O)ccc2ccccc12`, the negative-log IC50 (pIC50) was 8.05.

For `O=C(O)CN1C(=O)S/C(=C\c2ccc3ccccc3c2)C1=O`, the pIC50 is 6.57.

In the case of `COc1cc2ccccc2cc1/C=C1\SC(=O)N(CC(=O)O)C1=O`, the negative logarithm of the IC50 (pIC50) is 6.89. Compared with the last compound, the pIC50 is 0.32 log units higher.

As to `O=C(O)CN1C(=O)/C(=C/c2ccc3ccccc3c2)SC1=S`, the pIC50 was 7.02.

Regarding `COc1cc2ccccc2cc1/C=C1\SC(=S)N(CC(=O)O)C1=O`, the negative logarithm of the IC50 (pIC50) was 7.70.

Take `COc1ccc2cc(/C=C3\SC(=O)N(CC(=O)O)C3=O)ccc2c1`: the negative logarithm of the IC50 (pIC50) was 7.00.

With `COc1ccc2cc(/C=C3\SC(=S)N(CC(=O)O)C3=O)ccc2c1`, the pIC50 was 7.17.

`O=C(O)CN1C(=O)/C(=C/c2ccc3ccccc3c2[N+](=O)[O-])SC1=S` showed a pIC50 of 7.10.

For `O=C(O)CN1C(=O)S/C(=C\c2ccc3ccccc3c2Br)C1=O`, the pIC50 is 7.29.

For the compound `O=C(O)CN1C(=O)S/C(=C\c2cc3ccccc3cc2Br)C1=O`, the pIC50 was 6.82.

As for `O=C(O)CN1C(=O)/C(=C/c2ccc3ccccc3c2Br)SC1=S`, the pIC50 is 7.96.

In turn, `O=C(O)CN1C(=O)/C(=C/c2cc3ccccc3cc2Br)SC1=S` gave a negative-log IC50 (pIC50) of 7.82.

As to `O=C(O)Cc1nn(Cc2ccc(Br)cc2F)c(=O)c2ccccc12` [PONALRESTAT], the negative-log IC50 (pIC50) is 8.15.
